Measured values: ChEMBL document CHEMBL4118152, “Discovery of Potent and Selective Periphery-Restricted Quinazoline Inhibitors of the Cyclic Nucleotide Phosphodiesterase PDE1” (J Med Chem, 2018)

Key:
[1] = molecular target: Dual specificity calcium/calmodulin-dependent 3',5'-cyclic nucleotide phosphodiesterase 1C (Homo sapiens, UniProt Q14123); experiment: Inhibition of full length recombinant human PDE1C using 3',5'-[3H]cAMP as substrate after 30 mins by scintillation proximity assay
Procedure, shortened: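 Human recombinant enzymes; substrate held below 1/3 of Km. IC50 reported as mean ± SEM of at least 3 determinations.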

[2] = molecular target: cGMP-specific 3',5'-cyclic phosphodiesterase (Homo sapiens, UniProt O76074); experiment: Inhibition of full length recombinant human PDE5A1 using 3',5'-[3H]cGMP as substrate after 30 mins by scintillation proximity assay
Procedure, shortened: (§1)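 Enzymes were human except PDE6A, which was bovine. Each was assayed with cAMP or cGMP substrate, as appropriate to the enzyme, at concentrations below 1/3 of Km. IC50 values are mean ± SEM from n = 3 or more.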

[3] = molecular target: High affinity cAMP-specific and IBMX-insensitive 3',5'-cyclic phosphodiesterase 8B (Homo sapiens, UniProt O95263); experiment: Inhibition of full length recombinant human PDE8B using 3',5'-[3H]cAMP as substrate after 30 mins by scintillation proximity assay; procedure, shortened: as §1
[4] = molecular target: cAMP and cAMP-inhibited cGMP 3',5'-cyclic phosphodiesterase 10A (Homo sapiens, UniProt Q9Y233); experiment: Inhibition of full length recombinant human PDE10A1 using 3',5'-[3H]cAMP as substrate after 30 mins by scintillation proximity assay; procedure, shortened: as §1
Homo sapiens [5] = species: Homo sapiens; experiment: Selectivity ratio of IC50 for full length recombinant human PDE1A to IC50 for full length recombinant human PDE1B1
Procedure, shortened: (§2)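 IC50s were measured against recombinant PDEs, all human except PDE6A (bovine). Each enzyme was given its appropriate cAMP or cGMP substrate at below 1/3 of its Km. IC50s are the mean of n = 3 or more. The selectivity ratio is the IC50 for the other PDE divided by the IC50 for PDE1B1 or PDE1A.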

Homo sapiens [6] = species: Homo sapiens; experiment: Selectivity ratio of IC50 for full length recombinant human PDE1C to IC50 for full length recombinant human PDE1B1; procedure, shortened: as §2
Homo sapiens [7] = species: Homo sapiens; experiment: Selectivity ratio of IC50 for full length recombinant human PDE3A1 to IC50 for full length recombinant human PDE1B1; procedure, shortened: as §2
Homo sapiens [8] = species: Homo sapiens; experiment: Selectivity ratio of IC50 for full length recombinant human PDE4D3 to IC50 for full length recombinant human PDE1B1; procedure, shortened: as §2
Homo sapiens [9] = species: Homo sapiens; experiment: Selectivity ratio of IC50 for full length recombinant human PDE5A1 to IC50 for full length recombinant human PDE1B1; procedure, shortened: as §2
Homo sapiens [10] = species: Homo sapiens; experiment: Selectivity ratio of IC50 for full length recombinant human PDE8B to IC50 for full length recombinant human PDE1B1; procedure, shortened: as §2
Homo sapiens [11] = species: Homo sapiens; experiment: Selectivity ratio of IC50 for full length recombinant human PDE10A1 to IC50 for full length recombinant human PDE1B1; procedure, shortened: as §2
Homo sapiens [12] = species: Homo sapiens; experiment: Selectivity ratio of IC50 for full length recombinant human PDE2A1 to IC50 for full length recombinant human PDE1A; procedure, shortened: as §2
Homo sapiens [13] = species: Homo sapiens; experiment: Selectivity ratio of IC50 for full length recombinant human PDE4D3 to IC50 for full length recombinant human PDE1A; procedure, shortened: as §2
Homo sapiens [14] = species: Homo sapiens; experiment: Selectivity ratio of IC50 for full length recombinant human PDE11A4 to IC50 for full length recombinant human PDE1A; procedure, shortened: as §2
[15] = Fraction unbound in Wistar Hannover rat plasma at 1 mg/kg, sc measured at 1 hr post dose by LC-MS/MS analysis; format: ADME, organism-based; settings: in vivo
[16] = Fraction unbound in Wistar Hannover rat brain at 1 mg/kg, sc measured at 0.5 hrs post dose by LC-MS/MS analysis; format: ADME, organism-based; settings: in vivo
[17] = Fraction unbound in Wistar Hannover rat brain at 1 mg/kg, sc measured at 4 hrs post dose by LC-MS/MS analysis; format: ADME, organism-based; settings: in vivo, BLD = below limit of detection
[18] = Drug uptake in Wistar Hannover rat cerebrospinal fluid at 1 mg/kg, sc measured at 1 hr post dose by LC-MS/MS analysis; format: ADME, organism-based; settings: read-out: Drug uptake
Procedure, shortened: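 Rats were dosed subcutaneously at 1 mg/kg. CSF, plasma and brain were sampled at 0.5, 1, 2 and 4 h post dose and analysed for drug concentration. Values are means at each time point.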

[19] = Ratio of drug uptake in cerebrospinal fluid to fraction unbound in plasma in Wistar Hannover rat at 1 mg/kg, sc measured at 0.5 hrs post dose by LC-MS/MS analysis; format: ADME, organism-based, CSF/Plasma; settings: in vivo
BCRP (ABCG2) = BCRP (ABCG2) (Homo sapiens, UniProt Q9UNQ0); experiment: Substrate activity at BCRP (unknown origin) assessed as efflux ratio; settings: not told
[20] = molecular target: 5-hydroxytryptamine receptor 2A (Homo sapiens) (UniProt P28223); experiment: Inhibition of human 5-HT2A receptor at 10 uM relative to control
[21] = molecular target: Adenosine receptor A1 (Homo sapiens) (UniProt P30542); experiment: Inhibition of human adenosine A1 receptor at 10 uM relative to control
[22] = molecular target: Alpha-2A adrenergic receptor (Homo sapiens) (UniProt P08913); experiment: Inhibition of human alpha2A receptor at 10 uM relative to control
[23] = molecular target: Beta-3 adrenergic receptor (Homo sapiens) (UniProt P13945); experiment: Inhibition of human beta 3 adrenergic receptor at 10 uM relative to control
[24] = molecular target: Gastrin/cholecystokinin type B receptor (Homo sapiens) (UniProt P32239); experiment: Inhibition of human cholecystokinin CCK2 receptor at 10 uM relative to control
[25] = molecular target: High affinity choline transporter 1 (Homo sapiens) (UniProt Q9GZV3); experiment: Displacement of [3H]hemicholinium-3 from recombinant human Choline Transporter at 10 uM after 60 mins by scintillation counting analysis relative to control
[26] = molecular target: D(2) dopamine receptor (Homo sapiens) (UniProt P14416); experiment: Inhibition of dopamine D2 receptor (unknown origin) at 10 uM relative to control
[27] = molecular target: D(3) dopamine receptor (Homo sapiens) (UniProt P35462); experiment: Inhibition of human dopamine D3 receptor at 10 uM relative to control
[28] = molecular target: Sodium-dependent dopamine transporter (Homo sapiens) (UniProt Q01959); experiment: Inhibition of dopamine transporter (unknown origin) at 10 uM relative to control
[29] = molecular target: 5-hydroxytryptamine receptor 6 (Homo sapiens) (UniProt P50406); experiment: Inhibition of human 5-HT6 receptor at 10 uM relative to control
CYP2C9 = CYP2C9 (Homo sapiens, UniProt P11712); experiment: Inhibition of human CYP2C9 at 10 uM relative to control; format: ADME
[30] = molecular target: Cysteinyl leukotriene receptor 1 (Homo sapiens) (UniProt Q9Y271); experiment: Inhibition of human leukotriene D4 receptor at 10 uM relative to control
Rattus norvegicus = species: Rattus norvegicus; experiment: Inhibition of rat brain AMPA receptor assessed as [3H]AMPA uptake at 10 uM after 60 mins by scintillation counting analysis relative to control
CYP2D6 = CYP2D6 (Homo sapiens, UniProt P10635); experiment: Inhibition of CYP2D6 (unknown origin) at 10 uM relative to control; format: ADME
[31] = molecular target: Urotensin-2 receptor (Homo sapiens) (UniProt Q9UKP6); experiment: Inhibition of human urotensin-2 receptor at 10 uM relative to control
Homo sapiens [32] = species: Homo sapiens; experiment: Inhibition of human GABA-B receptor at 10 uM relative to control
Homo sapiens [33] = species: Homo sapiens; experiment: Inhibition of human phencyclidine receptor at 10 uM relative to control

Chain of Beta-3 adrenergic receptor (Homo sapiens) (P13945 whole entry, looked up): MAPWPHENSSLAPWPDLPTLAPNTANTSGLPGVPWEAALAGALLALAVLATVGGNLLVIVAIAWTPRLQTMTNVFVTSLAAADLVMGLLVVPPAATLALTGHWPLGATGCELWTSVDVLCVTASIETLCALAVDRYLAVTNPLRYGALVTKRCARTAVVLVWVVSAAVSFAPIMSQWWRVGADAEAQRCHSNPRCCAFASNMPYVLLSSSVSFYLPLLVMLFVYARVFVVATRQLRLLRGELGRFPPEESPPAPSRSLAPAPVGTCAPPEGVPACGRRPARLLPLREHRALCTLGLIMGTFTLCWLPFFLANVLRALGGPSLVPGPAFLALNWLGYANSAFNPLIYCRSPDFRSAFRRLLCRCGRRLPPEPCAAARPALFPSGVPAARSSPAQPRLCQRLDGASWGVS
Chain of Alpha-2A adrenergic receptor (Homo sapiens) (P08913 whole entry): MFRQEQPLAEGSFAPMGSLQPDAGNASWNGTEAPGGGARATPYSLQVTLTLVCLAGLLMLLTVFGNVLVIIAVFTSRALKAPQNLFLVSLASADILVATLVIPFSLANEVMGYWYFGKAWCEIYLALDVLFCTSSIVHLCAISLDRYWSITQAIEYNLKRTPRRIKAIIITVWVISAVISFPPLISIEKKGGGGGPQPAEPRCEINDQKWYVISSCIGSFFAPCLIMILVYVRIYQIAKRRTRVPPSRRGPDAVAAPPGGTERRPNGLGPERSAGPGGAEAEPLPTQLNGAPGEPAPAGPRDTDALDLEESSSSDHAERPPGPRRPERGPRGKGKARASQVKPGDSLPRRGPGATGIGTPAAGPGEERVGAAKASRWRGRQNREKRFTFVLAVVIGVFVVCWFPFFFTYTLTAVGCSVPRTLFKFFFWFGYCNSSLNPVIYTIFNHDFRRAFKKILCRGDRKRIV
Chain of CYP2C9 (P11712 whole entry): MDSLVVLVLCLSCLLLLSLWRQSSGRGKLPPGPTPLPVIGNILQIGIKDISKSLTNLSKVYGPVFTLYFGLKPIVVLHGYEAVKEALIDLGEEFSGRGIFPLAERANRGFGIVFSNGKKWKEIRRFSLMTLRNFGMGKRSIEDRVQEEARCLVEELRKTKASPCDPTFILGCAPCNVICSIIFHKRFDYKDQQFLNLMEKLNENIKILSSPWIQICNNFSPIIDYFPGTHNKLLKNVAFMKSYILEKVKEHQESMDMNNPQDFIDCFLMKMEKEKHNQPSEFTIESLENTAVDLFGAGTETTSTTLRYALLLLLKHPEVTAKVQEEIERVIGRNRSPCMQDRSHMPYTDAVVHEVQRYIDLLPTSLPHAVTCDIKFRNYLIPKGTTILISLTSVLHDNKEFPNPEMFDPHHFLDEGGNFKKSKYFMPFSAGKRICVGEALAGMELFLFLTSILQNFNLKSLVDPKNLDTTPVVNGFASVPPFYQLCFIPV
Chain of High affinity choline transporter 1 (Homo sapiens) (Q9GZV3 whole entry): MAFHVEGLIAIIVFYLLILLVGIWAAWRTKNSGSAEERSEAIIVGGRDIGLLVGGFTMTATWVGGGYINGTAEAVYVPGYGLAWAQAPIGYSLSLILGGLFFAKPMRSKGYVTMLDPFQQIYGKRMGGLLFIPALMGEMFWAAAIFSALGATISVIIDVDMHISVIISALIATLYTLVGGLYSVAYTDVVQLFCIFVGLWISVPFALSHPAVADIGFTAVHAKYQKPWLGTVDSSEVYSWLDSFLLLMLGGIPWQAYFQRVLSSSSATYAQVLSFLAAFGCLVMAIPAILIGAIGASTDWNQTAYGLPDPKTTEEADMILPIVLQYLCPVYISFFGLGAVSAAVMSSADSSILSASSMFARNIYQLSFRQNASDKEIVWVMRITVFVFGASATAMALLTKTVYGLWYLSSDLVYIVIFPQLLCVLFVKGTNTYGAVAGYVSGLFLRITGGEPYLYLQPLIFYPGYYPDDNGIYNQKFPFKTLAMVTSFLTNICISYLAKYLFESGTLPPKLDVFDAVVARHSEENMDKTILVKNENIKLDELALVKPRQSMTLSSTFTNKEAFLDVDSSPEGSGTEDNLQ
Chain of 5-hydroxytryptamine receptor 2A (Homo sapiens) (P28223 whole entry): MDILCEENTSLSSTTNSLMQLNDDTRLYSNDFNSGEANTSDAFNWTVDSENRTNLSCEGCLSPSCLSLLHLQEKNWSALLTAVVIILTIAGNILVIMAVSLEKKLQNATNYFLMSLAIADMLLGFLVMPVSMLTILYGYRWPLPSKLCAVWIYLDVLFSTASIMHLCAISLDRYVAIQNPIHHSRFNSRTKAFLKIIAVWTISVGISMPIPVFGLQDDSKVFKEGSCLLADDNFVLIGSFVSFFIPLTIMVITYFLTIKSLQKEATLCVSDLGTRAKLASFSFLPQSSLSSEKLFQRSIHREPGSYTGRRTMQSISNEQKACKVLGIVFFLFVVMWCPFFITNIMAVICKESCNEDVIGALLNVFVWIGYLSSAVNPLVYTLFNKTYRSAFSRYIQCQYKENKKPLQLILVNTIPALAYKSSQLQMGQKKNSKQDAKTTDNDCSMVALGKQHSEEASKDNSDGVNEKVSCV
Chain of CYP2D6 (P10635 whole entry): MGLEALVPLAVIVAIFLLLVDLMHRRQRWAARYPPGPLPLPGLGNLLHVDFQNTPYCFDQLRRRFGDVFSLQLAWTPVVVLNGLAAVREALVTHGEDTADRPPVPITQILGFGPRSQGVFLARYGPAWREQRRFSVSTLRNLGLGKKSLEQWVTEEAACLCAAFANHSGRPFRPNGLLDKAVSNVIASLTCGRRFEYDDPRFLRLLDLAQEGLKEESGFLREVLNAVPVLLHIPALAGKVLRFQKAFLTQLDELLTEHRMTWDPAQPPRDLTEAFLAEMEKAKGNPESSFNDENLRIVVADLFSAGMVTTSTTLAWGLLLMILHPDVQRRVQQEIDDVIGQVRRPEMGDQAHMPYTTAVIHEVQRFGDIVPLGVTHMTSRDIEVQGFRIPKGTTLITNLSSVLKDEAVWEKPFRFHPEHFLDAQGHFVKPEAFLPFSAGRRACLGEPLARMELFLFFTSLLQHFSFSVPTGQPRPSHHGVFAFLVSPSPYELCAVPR
Chain of D(3) dopamine receptor (Homo sapiens) (P35462 whole entry): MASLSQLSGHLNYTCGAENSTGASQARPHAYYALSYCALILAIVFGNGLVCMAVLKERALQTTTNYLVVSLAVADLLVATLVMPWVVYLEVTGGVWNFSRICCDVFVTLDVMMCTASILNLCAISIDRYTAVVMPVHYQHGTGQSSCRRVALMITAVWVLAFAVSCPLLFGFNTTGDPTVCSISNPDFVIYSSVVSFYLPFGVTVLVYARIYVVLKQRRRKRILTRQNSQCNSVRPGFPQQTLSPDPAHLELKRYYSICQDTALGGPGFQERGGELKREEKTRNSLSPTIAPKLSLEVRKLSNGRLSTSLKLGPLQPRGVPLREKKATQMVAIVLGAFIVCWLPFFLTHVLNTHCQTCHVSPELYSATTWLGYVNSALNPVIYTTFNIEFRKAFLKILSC
Chain of BCRP (ABCG2) (Q9UNQ0 whole entry): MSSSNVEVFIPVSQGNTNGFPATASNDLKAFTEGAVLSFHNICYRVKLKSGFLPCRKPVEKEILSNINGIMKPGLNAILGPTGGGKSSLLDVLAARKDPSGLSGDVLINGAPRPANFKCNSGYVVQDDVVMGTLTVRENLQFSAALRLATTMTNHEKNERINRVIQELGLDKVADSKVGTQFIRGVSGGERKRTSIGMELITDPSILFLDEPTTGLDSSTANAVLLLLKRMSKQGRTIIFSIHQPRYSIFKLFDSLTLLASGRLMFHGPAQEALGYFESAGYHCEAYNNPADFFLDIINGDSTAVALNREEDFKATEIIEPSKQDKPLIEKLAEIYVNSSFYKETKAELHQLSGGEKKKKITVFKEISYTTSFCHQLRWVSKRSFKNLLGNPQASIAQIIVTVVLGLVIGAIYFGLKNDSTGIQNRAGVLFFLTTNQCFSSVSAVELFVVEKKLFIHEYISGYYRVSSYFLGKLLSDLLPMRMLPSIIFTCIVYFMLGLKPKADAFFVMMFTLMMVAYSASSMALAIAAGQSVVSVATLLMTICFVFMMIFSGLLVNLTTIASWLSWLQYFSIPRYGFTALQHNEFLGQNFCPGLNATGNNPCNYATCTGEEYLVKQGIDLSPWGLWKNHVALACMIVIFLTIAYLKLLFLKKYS
Chain of cAMP and cAMP-inhibited cGMP 3',5'-cyclic phosphodiesterase 10A (Q9Y233 whole entry): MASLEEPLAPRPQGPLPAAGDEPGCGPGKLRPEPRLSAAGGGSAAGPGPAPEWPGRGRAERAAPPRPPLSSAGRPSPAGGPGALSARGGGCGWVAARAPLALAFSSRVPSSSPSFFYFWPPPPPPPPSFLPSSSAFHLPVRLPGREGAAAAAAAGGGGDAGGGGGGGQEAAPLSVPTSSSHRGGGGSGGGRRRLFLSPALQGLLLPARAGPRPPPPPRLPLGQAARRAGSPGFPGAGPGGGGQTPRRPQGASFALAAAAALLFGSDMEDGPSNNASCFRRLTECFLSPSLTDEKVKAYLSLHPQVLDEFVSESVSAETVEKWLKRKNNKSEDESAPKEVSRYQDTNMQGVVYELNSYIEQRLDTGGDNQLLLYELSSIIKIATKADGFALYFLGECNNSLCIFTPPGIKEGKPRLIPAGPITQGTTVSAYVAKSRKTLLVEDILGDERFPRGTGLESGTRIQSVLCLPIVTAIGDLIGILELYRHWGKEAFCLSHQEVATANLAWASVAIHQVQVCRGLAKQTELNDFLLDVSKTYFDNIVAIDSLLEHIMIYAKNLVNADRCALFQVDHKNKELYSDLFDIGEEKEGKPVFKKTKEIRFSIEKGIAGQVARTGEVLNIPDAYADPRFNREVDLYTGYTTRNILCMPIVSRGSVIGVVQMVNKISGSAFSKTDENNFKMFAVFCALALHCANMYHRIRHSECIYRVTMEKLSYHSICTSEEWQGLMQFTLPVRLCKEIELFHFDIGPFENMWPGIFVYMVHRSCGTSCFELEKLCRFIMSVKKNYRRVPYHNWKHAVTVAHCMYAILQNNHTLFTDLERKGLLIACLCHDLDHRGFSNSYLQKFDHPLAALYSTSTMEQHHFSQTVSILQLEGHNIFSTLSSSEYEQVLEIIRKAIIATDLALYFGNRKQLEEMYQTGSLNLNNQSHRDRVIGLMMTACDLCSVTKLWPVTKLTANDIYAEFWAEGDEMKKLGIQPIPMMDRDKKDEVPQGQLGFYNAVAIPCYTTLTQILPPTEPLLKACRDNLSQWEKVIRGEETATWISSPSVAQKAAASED

SMILES: COc1ccc2c(N[C@@H](C)Cc3cc(C)[nH]n3)ncnc2c1OC
- IC50 [1]: 0.038 µM
- IC50 [2]: 54.3 µM
- IC50 [3]: 15.5 µM
- IC50 [4]: 0.409 µM
- Ratio IC50 (Homo sapiens [5]): 4.6
- Ratio IC50 (Homo sapiens [6]): 4.2
- Ratio IC50 (Homo sapiens [7]): 14600
- Ratio IC50 (Homo sapiens [8]): 2890
- Ratio IC50 (Homo sapiens [9]): 5970
- Ratio IC50 (Homo sapiens [10]): 1700
- Ratio IC50 (Homo sapiens [11]): 45
- Ratio IC50 (Homo sapiens [12]): 1130
- Ratio IC50 (Homo sapiens [13]): 626
- Ratio IC50 (Homo sapiens [14]): 826
- Cp(f) [15]: 0.12 µM
- Drug uptake(free) [16]: 6 nM
- Drug uptake(free) [17]: Bld
- concentration at 1 h [18]: 0.016 µM
- Ratio [19]: 0.12 to 0.14
- efflux ratio (BCRP (ABCG2)): 84
- inhibition [20]: < 50%
- inhibition [21]: < 50%
- inhibition [22]: < 50%
- inhibition [23]: < 50%
- inhibition [24]: < 50%
- inhibition [25]: < 50%
- inhibition [26]: < 50%
- inhibition [27]: < 50%
- inhibition [28]: < 50%
- inhibition [29]: < 50%
- inhibition at 10 µM (CYP2C9): < 50%
- inhibition [30]: < 50%
- inhibition (Rattus norvegicus): < 50%
- inhibition at 10 µM (CYP2D6): < 50%
- inhibition [31]: < 50%
- inhibition (Homo sapiens [32]): < 50%
- inhibition (Homo sapiens [33]): < 50%
